One assay addresses ERK2 (Rattus norvegicus, UniProt P63086). Description: in vitro radioactive kinase assay, Ets-1 phosphorylation by ERK2. It counts as biochemical. To be noted: 100 μM ATP /10mM Ets-1. An outline of the steps: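 Activated rat ERK2 (2 nM) was tested with His-Ets-1 (1–138) at 28–30 °C in HEPES pH 7.5 buffer with 11 mM MgCl2, BSA and 5% DMSO. Reactions were started with [γ-32P]ATP (10 or 100 μM).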

The test system of another assay is UACC-62. Kind of assay: cells. The assay is classed as cell-based. To be noted: UACC-62, 10^−5 M, 48 h.
Another assay has as its system SK-MEL-2. Kind of assay: cells. The assay is classed as cell-based. To be noted: SK-MEL-2, 10^−5 M, 48 h.
A further assay relates to T-47D. Description: cells. The assay is classed as cell-based. The following applies: T-47D, 10^−5 M, 48 h.
The next assay deals with K-562. Description: cells. To be noted: K-562, 10^−5 M, 48 h. It counts as cell-based.
The subject of the next assay is SF-295. Kind of assay: cells. It counts as cell-based. The following applies: SF-295, 10^−5 M, 48 h.
The test system of the next assay is NCI-H322M. Description: cells. It counts as cell-based. To be noted: 10^−5 M, 48 h.
The subject of assay [1] is NCI-60 panel of tumor cell lines. To be noted: average over tested NCI-60 cell lines, 10^−5 M (10 μM), 48 h.
The subject of another assay is M14. Kind of assay: cells. The assay is classed as cell-based. The following applies: M14, 10^−5 M, 48 h.
The next assay concerns SR. Kind of assay: cells. To be noted: 10^−5 M, 48 h. It counts as cell-based.
In another assay the test system is NCI-H226. Description: cells. It counts as cell-based. The following applies: NCI-H226, 10^−5 M, 48 h.
For another assay, the system named is SNB-75. Description: cells. It counts as cell-based. To be noted: SNB-75, 10^−5 M, 48 h.
The test system of the next assay is SW-620. Kind of assay: cells. The following applies: SW-620, 10^−5 M, 48 h. The assay is classed as cell-based.
The test system of the next assay is NCI-H522. Description: cells. It counts as cell-based. The following applies: NCI-H522, 10^−5 M, 48 h.
For another assay, the system named is HOP-92. Kind of assay: cells. It counts as cell-based. The following applies: HOP-92, 10^−5 M, 48 h.
For a further assay, the system named is SF-268. Kind of assay: cells. The assay is classed as cell-based. To be noted: SF-268, 10^−5 M, 48 h.
A further assay relates to HOP-62. Kind of assay: cells. It counts as cell-based. The following applies: HOP-62, 10^−5 M, 48 h.
For a further assay, the system named is PC-3. Kind of assay: cells. To be noted: PC-3, 10^−5 M, 48 h. The assay is classed as cell-based.
In a further assay the test system is SK-MEL-5. Description: cells. The assay is classed as cell-based. To be noted: SK-MEL-5, 10^−5 M, 48 h.
Another assay relates to HCC-2998. Kind of assay: cells. It counts as cell-based. To be noted: HCC-2998, 10^−5 M, 48 h.
In the next assay the test system is MDA-MB-435. Description: cells. The assay is classed as cell-based. To be noted: MDA-MB-435, 10^−5 M, 48 h.
The next assay relates to DU-145. Kind of assay: cells. The assay is classed as cell-based. To be noted: DU-145, 10^−5 M, 48 h.
A further assay deals with RPMI-8226. Kind of assay: cells. It counts as cell-based. The following applies: RPMI-8226, 10^−5 M, 48 h.
A further assay deals with LOX IMVI. Kind of assay: cells. To be noted: 10^−5 M, 48 h. The assay is classed as cell-based.
In a further assay the test system is SNB-19. Description: cells. The assay is classed as cell-based. The following applies: SNB-19, 10^−5 M, 48 h.
The next assay deals with SK-MEL-28. Kind of assay: cells. The assay is classed as cell-based. To be noted: SK-MEL-28, 10^−5 M, 48 h.
The next assay deals with MALME-3M. Kind of assay: cells. The assay is classed as cell-based. To be noted: MALME-3M, 10^−5 M, 48 h.
The test system of another assay is ACHN. Kind of assay: cells. The assay is classed as cell-based. The following applies: 10^−5 M, 48 h.
Another assay deals with UO-31. Kind of assay: cells. The assay is classed as cell-based. To be noted: UO-31, 10^−5 M, 48 h.
Another assay deals with NCI-H23. Kind of assay: cells. The assay is classed as cell-based. To be noted: NCI-H23, 10^−5 M, 48 h.
In another assay the test system is HL-60 (TB). Kind of assay: cells. It counts as cell-based. To be noted: HL-60(TB), 10^−5 M, 48 h.
Another assay concerns RXF 393. Description: cells. The assay is classed as cell-based. The following applies: RXF 393, 10^−5 M, 48 h.
Another assay relates to HCT-116. Kind of assay: cells. The following applies: HCT-116, 10^−5 M, 48 h. The assay is classed as cell-based.
The next assay has as its system BT-549. Kind of assay: cells. The assay is classed as cell-based. The following applies: BT-549, 10^−5 M, 48 h.
Another assay has as its system MDA-MB-468. Description: cells. The assay is classed as cell-based. To be noted: MDA-MB-468, 10^−5 M, 48 h.
Another assay deals with KM 12. Kind of assay: cells. The assay is classed as cell-based. To be noted: KM 12, 10^−5 M, 48 h.
Another assay concerns IGROV1. Kind of assay: cells. It counts as cell-based. To be noted: IGROV1, 10^−5 M, 48 h.
The test system of the next assay is SN12C. Kind of assay: cells. The assay is classed as cell-based. The following applies: 10^−5 M, 48 h.
Another assay relates to OVCAR-3. Description: cells. It counts as cell-based. To be noted: OVCAR-3, 10^−5 M, 48 h.
Another assay has as its system CCRF-CEM. Description: cells. It counts as cell-based. To be noted: 10^−5 M, 48 h.
A further assay concerns HT29. Kind of assay: cells. It counts as cell-based. To be noted: HT29, 10^−5 M, 48 h.
For the next assay, the system named is OVCAR-8. Description: cells. It counts as cell-based. The following applies: OVCAR-8, 10^−5 M, 48 h.
The test system of the next assay is MOLT-4. Description: cells. The assay is classed as cell-based. To be noted: MOLT-4, 10^−5 M, 48 h.
A further assay has as its system OVCAR-5. Description: cells. It counts as cell-based. To be noted: OVCAR-5, 10^−5 M, 48 h.
A further assay relates to NCI-H460. Description: cells. It counts as cell-based. To be noted: NCI-H460, 10^−5 M, 48 h.
For the next assay, the system named is SK-OV-3. Description: cells. The assay is classed as cell-based. The following applies: SK-OV-3, 10^−5 M, 48 h.
In another assay the test system is HCT-15. Description: cells. The assay is classed as cell-based. To be noted: HCT-15, 10^−5 M, 48 h.
The test system of another assay is U251. Kind of assay: cells. It counts as cell-based. The following applies: U251, 10^−5 M, 48 h.
The subject of another assay is MCF7. Kind of assay: cells. The assay is classed as cell-based. The following applies: MCF7, 10^−5 M, 48 h.
Another assay deals with OVCAR-4. Kind of assay: cells. To be noted: OVCAR-4, 10^−5 M, 48 h. It counts as cell-based.
For another assay, the system named is SF-539. Kind of assay: cells. The assay is classed as cell-based. To be noted: SF-539, 10^−5 M, 48 h.
The test system of another assay is A549/ATCC. Description: cells. To be noted: A549/ATCC, 10^−5 M, 48 h. The assay is classed as cell-based.
Where [2] appears, read: ERK2 IC50 at 100 μM ATP /10mM Ets-1, Table 4.

Where two headings read alike, the source gives them in different places.

Chain of ERK2 (P63086 whole entry): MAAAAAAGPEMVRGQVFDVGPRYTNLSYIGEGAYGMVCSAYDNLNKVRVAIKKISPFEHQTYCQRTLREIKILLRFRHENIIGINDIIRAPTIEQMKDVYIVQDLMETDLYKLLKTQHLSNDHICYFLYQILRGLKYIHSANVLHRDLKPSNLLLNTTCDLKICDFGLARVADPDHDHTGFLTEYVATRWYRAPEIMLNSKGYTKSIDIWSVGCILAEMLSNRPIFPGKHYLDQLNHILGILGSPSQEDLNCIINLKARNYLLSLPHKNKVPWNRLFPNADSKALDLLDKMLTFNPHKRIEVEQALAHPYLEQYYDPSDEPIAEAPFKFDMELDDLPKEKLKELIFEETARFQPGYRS

As for `O=C1c2ccccc2C(=O)c2c1oc1c2c(=O)[nH]c2ccc(Br)cc21` [3c, 2-Bromonaphtho[2′,3′:4,5]furo[3,2-c]quinoline-6,7,12(5H)-trione], on ERK2 (setting [2]), the IC50 is more than 100 µM.
Still for that read-out and setting: to `Cc1ccc2[nH]c(=O)c3c4c(oc3c2c1)C(=O)c1ccccc1C4=O` [3d, 2-Methylnaphtho[2′,3′:4,5]furo[3,2-c]quinoline-6,7,12(5H)-trione] belongs 59 ± 8.2 µM.
Consider `CCn1c(=O)c2c(=O)c3c4c(oc3oc2c2ccccc21)C(=O)c1ccccc1C4=O` [5b, 5-Ethyl-5H-naphthalen[2″,3″:4′,5′]furo[3′,2′:4′,5,6]pyrano[3,2-c]quinoline-6,7,8,13-tetraone], for which the “Growth percent (G%)” value worked out at 63.95% with UACC-62; 79.89% in the assay with SK-MEL-2; 85.06% in the assay with T-47D; 28.57% in the assay with K-562; 95.07% in the assay with SF-295; 97.72% in the assay with NCI-H322M. The “Growth percent (G%)” value was found to be 89.81% in the assay with M14; 80.76% in the assay with SR; 99.44% in the assay on NCI-H226; 119.73% in the assay on SNB-75; 73.47% in the assay with SW-620; 65.5% with NCI-H522. Besides, the “Growth percent (G%)” value with HOP-92 is on record as 50.81%; in the assay on SF-268, 84.32%; in the assay on HOP-62, 80.29%; in the assay with PC-3, 81.82%; with SK-MEL-5, 67.42%; in the assay on HCC-2998, 100.59%. For the same molecule, the “Growth percent (G%)” value was 95.88% with MDA-MB-435; 42.4% with DU-145; 33.49% in the assay on RPMI-8226; 32.39% in the assay with LOX IMVI; 90.17% in the assay with SNB-19; 106.96% in the assay with SK-MEL-28. Besides, the “Growth percent (G%)” value in the assay with MALME-3M is 112.5%; in the assay with ACHN it was 79.61%; in the assay with UO-31, 112.5%; with NCI-H23, 66.79%; with HL-60 (TB), −18.8%; with RXF 393, 72.63%. Also, the “Growth percent (G%)” value in the assay on HCT-116 is recorded as 34.6%; in the assay on BT-549, 93.67%; in the assay with MDA-MB-468, −9.96%; with KM 12, 86.61%; in the assay on IGROV1, 68.31%; in the assay on SN12C it was 106.07%. Besides, the “Growth percent (G%)” value is reported as −16.31% in the assay on OVCAR-3; 2.47% in the assay with CCRF-CEM; 63.02% in the assay on HT29; 10.25% in the assay on OVCAR-8; −24.49% with MOLT-4; 117.77% in the assay on OVCAR-5. Further, the “Growth percent (G%)” value is on record as 83.68% in the assay with NCI-H460; 102.05% with SK-OV-3; 79.63% in the assay on HCT-15; 57.67% in the assay on U251; 92.37% in the assay with MCF7; −99.52% with OVCAR-4. Further, the “Growth percent (G%)” value in the assay on SF-539 came to 89.92%; in the assay with A549/ATCC, 82.36%. In [1], the “Average G%” value turned out to be 65.81%. Besides, on ERK2 (read-out: ERK2 IC50 at 100 μM ATP /10mM Ets-1, Table 4), the IC50 stood at 8.3 ± 1.5 µM.

Values taken from paper PMC6543826 (Bioorganic chemistry, 2018).
